Reference: ChEMBL document CHEMBL3102708, “Chartarlactams A-P, phenylspirodrimanes from the sponge-associated fungus Stachybotrys chartarum with antihyperlipidemic activities” (J Nat Prod, 2014)
The source made the active and inactive calls. No cut-off for these calls is given here.

Legend:
[1] = system: HepG2; test: Cytotoxicity against human HepG2 cells up to 100 uM; assay type: cell-based
[2] = system: HepG2; test: Antihyperlipidemic activity in human HepG2 cells assessed as reduction of oleic acid-induced intracellular total cholesterol accumulation at 10 uM […] measured after 6 hrs; assay type: functional, cell-based
How it was run: (§1)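 HepG2 cells were kept in DMEM with 10% FBS and penicillin/streptomycin (100 μg/mL). At 70–80% confluence they were loaded with 100 μM oleic acid in DMEM for 12 h, then exposed to 10 μM compound in DMEM/100 μM oleic acid for a further 6 h. Lovastatin was the positive control and DMEM/oleic acid the blank. Intracellular TC and TG were measured with kits, n = 3, repeated in triplicate, mean ± SEM.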

[3] = system: HepG2; test: Antihyperlipidemic activity in human HepG2 cells assessed as reduction of oleic acid-induced lipid accumulation at 10 uM […] measured after 6 hrs by Oil Red O staining; assay type: functional, cell-based
How it was run: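 HepG2 cells were grown in DMEM with 10% FBS and penicillin/streptomycin (100 μg/mL). At 70–80% confluence they received 100 μM oleic acid for 12 h, then 10 μM compound in DMEM/100 μM oleic acid for 6 h more. Lovastatin was the positive control and DMEM/oleic acid the blank. Neutral lipid was stained with Oil Red O and read at 358 nm, n = 8, repeated in triplicate, mean ± SEM.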

[4] = system: HepG2; test: Antihyperlipidemic activity in human HepG2 cells assessed as reduction of oleic acid-induced intracellular triglyceride accumulation at 10 uM […] measured after 6 hrs; assay type: functional, cell-based; how it was run: as §1

Structure (SMILES)	Activity [1]	Activity [2]	Activity [3]	Activity [4]
C[C@@H]1CC[C@H]2C(C)(C)[C@H](O)CC[C@]2(C)[C@@]12Cc1c(O)cc3c(c1O2)/C(=C1\NC(=O)c2cc(O)c4c(c21)O[C@@]1(C4)[C@@H](C)CC[C@@H]2C(C)(C)[C@@H](O)CC[C@]21C)NC3=O	Non-toxic	Active	Active	
C[C@H]1CC[C@H]2C(C)(C)[C@H](O)[C@H](O)C[C@]2(C)[C@@]12Cc1c(O)cc3c(c1O2)C(=O)NC3	Non-toxic			
C[C@@H]1CC[C@H]2C(C)(C)[C@H](O)CC[C@]2(C)[C@@]12Cc1c(O)cc3c(c1O2)C(=O)N(CCO)C3	Non-toxic			
C[C@@H]1CC[C@H]2C(C)(C)[C@H](O)CC[C@]2(C)[C@@]12Cc1c(O)cc3c(c1O2)CN(CCCCC(=O)O)C3=O	Non-toxic			
C[C@H]1CC[C@H]2C(C)(C)[C@H](O)CC[C@]2(C)[C@@]12Cc1c(O)cc3c(c1O2)CNC3=O	Non-toxic			
C[C@@H]1CC[C@H]2C(C)(C)[C@H](O)CC[C@]2(C)[C@@]12Cc1c(O)cc3c(c1O2)C(=O)NC3	Non-toxic	Active	Active	Active
C[C@@H]1CC[C@H]2C(C)(C)[C@H](O)CC[C@]2(C)[C@@]12Cc1c(O)cc3c(c1O2)CN(C(Cc1ccccc1)C(=O)O)C3=O (some centres not stated)	Non-toxic	Active	Active	Active
CC(=O)O[C@@H]1CC[C@@]2(C)[C@@H](CC[C@@H](C)[C@]23Cc2c(O)cc4c(c2O3)CNC4=O)C1(C)C	Non-toxic			
C[C@H]1CC[C@H]2C(C)(C)[C@H](O)CC[C@]2(C)[C@@]12Cc1c(O)cc3c(c1O2)C(=O)NC3	Non-toxic		Active	Active
C[C@@H]1CC[C@H]2C(C)(C)[C@H](O)CC[C@]2(C)[C@@]12Cc1c(O)cc3c(c1O2)C(=O)NC3=O	Non-toxic			
C[C@H]1CC[C@H]2C(C)(C)[C@H](O)CC[C@]2(C)[C@@]12Cc1c(O)cc3c(c1O2)CN(CCO)C3=O	Non-toxic	Active	Active	
C[C@@H]1CC[C@H]2C(C)(C)C(=O)CC[C@]2(C)[C@@]12Cc1c(O)cc3c(c1O2)CNC3=O	Non-toxic	Active	Active	Active
C[C@@H]1CC[C@H]2C(C)(C)[C@H](O)[C@H](O)C[C@]2(C)[C@@]12Cc1c(O)cc3c(c1O2)CN(CCO)C3=O	Non-toxic			
C[C@@H]1CC[C@H]2C(C)(C)[C@H](O)CC[C@]2(C)[C@@]12Cc1c(O)cc3c(c1O2)CNC3=O	Non-toxic			
C[C@H]1CC[C@H]2C(C)(C)[C@H](O)[C@H](O)C[C@]2(C)[C@@]12Cc1c(O)cc3c(c1O2)CNC3=O	Non-toxic			
CC(=O)O[C@@H]1[C@H](OC(C)=O)C[C@@]2(C)[C@@H](CC[C@@H](C)[C@]23Cc2c(O)cc4c(c2O3)CNC4=O)C1(C)C	Non-toxic			
C[C@@H]1CC[C@H]2[C@](C)(CO)[C@H](O)CC[C@]2(C)[C@@]12Cc1c(O)cc3c(c1O2)CNC3=O	Non-toxic			
C[C@@H]1CC[C@H]2C(C)(C)[C@H](O)[C@@H](O)C[C@]2(C)[C@@]12Cc1c(O)cc3c(c1O2)CNC3=O	Non-toxic			
CC(=O)O[C@@H]1[C@H](O)C[C@@]2(C)[C@@H](CC[C@@H](C)[C@]23Cc2c(O)cc4c(c2O3)CNC4=O)C1(C)C	Non-toxic		Active	Active
C[C@@H]1CC[C@H]2C(C)(C)[C@H](O)[C@H](O)C[C@]2(C)[C@@]12Cc1c(O)cc3c(c1O2)CNC3=O	Non-toxic			
C[C@@H]1CC[C@H]2C(C)(C)[C@H](O)CC[C@]2(C)[C@@]12Cc1c(O)cc3c(c1O2)CN(CCO)C3=O	Non-toxic			
C[C@@H]1CC[C@H]2C(C)(C)[C@H](O)CC[C@]2(C)[C@@]12Cc1c(O[C@H]3O[C@H](CO)[C@@H](O)[C@H](O)[C@H]3O)cc3c(c1O2)CNC3=O	Non-toxic	Active	Active	
C[C@@H]1CC[C@H]2C(C)(C)[C@@H](O)[C@H](O)C[C@]2(C)[C@@]12Cc1c(O)cc3c(c1O2)CNC3=O	Non-toxic			
